From ChEMBL document CHEMBL1122501, “Potential antiatherosclerotic agents. 2. (Aralkylamino)- and (alkylamino) benzoic acid analogues of cetaben” (1983)
Several values for one entry are separate records, joined by “and”; a condition that tells them apart may be missing. Identical values can stand only once.

Experiments:
[1] = target: T1, Sterol O-acyltransferase 1 (Rattus norvegicus) (UniProt O70536); test: In vitro inhibitory activity against acyl coenzyme A:cholesterol acyltransferase (ACAT); design: concentration or dose not given beside the values; details: concentration not given here
T1 sequence (whole entry): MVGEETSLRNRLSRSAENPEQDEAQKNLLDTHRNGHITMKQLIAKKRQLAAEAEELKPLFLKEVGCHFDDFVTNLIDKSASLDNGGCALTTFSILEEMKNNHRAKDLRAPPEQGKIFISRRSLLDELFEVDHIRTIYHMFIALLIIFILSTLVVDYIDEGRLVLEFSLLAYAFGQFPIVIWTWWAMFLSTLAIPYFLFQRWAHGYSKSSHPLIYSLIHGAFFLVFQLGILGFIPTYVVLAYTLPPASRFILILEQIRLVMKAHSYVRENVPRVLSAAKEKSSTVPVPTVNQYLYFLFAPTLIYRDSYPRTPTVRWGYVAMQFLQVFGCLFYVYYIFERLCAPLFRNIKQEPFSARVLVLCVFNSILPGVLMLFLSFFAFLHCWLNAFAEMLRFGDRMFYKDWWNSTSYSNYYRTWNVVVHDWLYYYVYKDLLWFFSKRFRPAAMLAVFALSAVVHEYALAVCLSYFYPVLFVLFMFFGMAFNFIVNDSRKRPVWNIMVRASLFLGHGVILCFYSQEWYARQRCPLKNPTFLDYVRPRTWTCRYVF
How it was run: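 ACAT enzyme from rat adrenal homogenate in 0.2 M KH2PO4 buffer pH 7.4, 1000g 15 min 5 °C supernatant (microsomal fraction). Supernatant + BSA (50 mg/mL) + compound at final 5.2 μg/mL + buffer preincubated 10 min 37 °C; [14C]oleoyl-CoA (0.4 μCi) added, 30 min 37 °C. Lipids extracted, TLC; cholesteryl ester zone counted. Mean % inhibition vs no-compound control; Student's t test.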

Rattus norvegicus [2] = test: In vivo Sterol lowering activity at dose as 0.03 % of the diet.; format: functional
How it was run: (§1)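 Male CFE or CD-1 Sprague-Dawley rats, 140-150 g; 8 per control group, 4 per test group. Compound mixed into ground chow (w/w) via MeOH-CHCl3 (1:3) solution, solvent evaporated; controls got solvent-treated chow. Fed ad libitum 5 days, food intake monitored, killed fed and bled. Serum sterols and triglycerides by adapted autoanalyzer methods; mean percent of control, Student's t test.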

Rattus norvegicus [3] = test: In vivo triglyceride lowering activity dosed at 0.10 % of the diet; format: functional; how it was run: as §1
Rattus norvegicus [4] = test: In vivo Sterol lowering activity at dose as 0.01 % of the diet.; format: functional; how it was run: as §1
Rattus norvegicus [5] = test: In vivo sterol lowering activity dosed at 0.10 % of the diet; format: functional; how it was run: as §1
Rattus norvegicus [6] = test: In vivo Sterol lowering activity at dose as 0.10 % of the diet.; format: functional; how it was run: as §1
Rattus norvegicus [7] = test: In vivo Triglyceride lowering activity at dose as 0.01 % of the diet; format: functional; how it was run: as §1
Rattus norvegicus [8] = test: In vivo triglyceride lowering activity, dosed at 0.03 % of the diet; format: functional; how it was run: as §1
Rattus norvegicus [9] = test: In vivo triglyceride lowering activity, dosed at 0.01 % of the diet.; format: functional; how it was run: as §1
Rattus norvegicus [10] = test: In vivo Sterol lowering activity at dose as 0.05 % of the diet; format: functional; how it was run: as §1
Rattus norvegicus [11] = test: In vivo triglyceride lowering activity dosed at 0.05 % of the diet; format: functional; how it was run: as §1

Compound | inhibition [1] | serum triglycerides, percent of control (Rattus norvegicus [3]) [%] | serum sterol, percent of control (Rattus norvegicus [5]) [%] | also measured
CCCCCCCCCCCCCCCCCCNc1ccc(C(=O)O)cc1 | < 60% | – | – | –
CCOC(=O)c1ccc(NCCCc2ccc(Cl)cc2)cc1 | 42% | 52 | 76 | serum sterol level, percent of control (Rattus norvegicus [2]): 89%; serum sterol, percent of control (Rattus norvegicus [4]): 90%
COc1ccc(CCC(=O)Nc2ccc(C(=O)O)cc2)cc1 | 0% | – | – | –
CCOC(=O)c1ccc(N(C)CCCc2ccc(Cl)cc2)cc1 | 53% | 49 | – | serum sterol, percent of control (Rattus norvegicus [6]): 99%
CCOC(=O)c1ccc(NCCCCCCCCCC/C=C/c2cccs2)cc1 | < 62% | – | – | –
CCCCCCCCCC/C=C/CCCNc1ccc(C(=O)O)cc1 | < 46% | – | – | –
CCOC(=O)c1ccc(NCCCc2cccc(F)c2)cc1 | 50% | 37 | 77 | Diet (Rattus norvegicus [7]): 78%; serum sterol level, percent of control (Rattus norvegicus [2]): 88%; serum triglycerides, percent of control (Rattus norvegicus [8]): 55%; serum sterol, percent of control (Rattus norvegicus [4]): 91%
CCCCCCCCCCCCCNc1ccc(C(=O)OCC)cc1 | < 22% | <70 | 91 | –
CCOC(=O)c1ccc(N(CC)CCCc2ccc(Cl)cc2)cc1 | 48% | 67 | – | serum sterol, percent of control (Rattus norvegicus [6]): 86%
O=C(O)c1ccc(NC/C=C/c2ccc(Cl)cc2)cc1 | 26% | 54 | – | Diet (Rattus norvegicus [9]): 95%; serum sterol, percent of control (Rattus norvegicus [6]): 90%; serum sterol level, percent of control (Rattus norvegicus [2]): 92%; serum triglycerides, percent of control (Rattus norvegicus [8]): 48%; serum sterol, percent of control (Rattus norvegicus [4]): 83%
CCCCCCCCCCCCCCCCCCCNc1ccc(C(=O)O)cc1 | < 36% | – | – | –
O=[N+]([O-])c1ccc(CCCNc2ccccc2)cc1 | 46% | 49 | – | Diet (Rattus norvegicus [9]): 90%; serum sterol, percent of control (Rattus norvegicus [6]): 87%; serum sterol level, percent of control (Rattus norvegicus [2]): 88%; serum triglycerides, percent of control (Rattus norvegicus [8]): 61%; serum sterol, percent of control (Rattus norvegicus [4]): 90%
O=C(O)c1ccc(NCCCc2cccc(Br)c2)cc1 | 18% | 60 | 80 | Diet (Rattus norvegicus [7]): 63%; serum sterol level, percent of control (Rattus norvegicus [2]): 91%; serum triglycerides, percent of control (Rattus norvegicus [8]): 67%; serum sterol, percent of control (Rattus norvegicus [4]): 92%
CCOC(=O)c1ccc(NCCCc2ccc(OC)cc2)cc1 | 54% | 60 | 86 | Diet (Rattus norvegicus [9]): 82%; serum sterol level, percent of control (Rattus norvegicus [2]): 90%; serum triglycerides, percent of control (Rattus norvegicus [8]): 59%; serum sterol, percent of control (Rattus norvegicus [4]): 97%
O=C(O)c1ccc(NCc2ccc(Cl)cc2)cc1 | 15% and 13% | – | – | –
CCOC(=O)c1ccc(NCCCCCCCCCCCCc2cccs2)cc1 | < 40% | <46 | 103 | –
CCCCCCCCc1ccc(CCCNc2ccc(C(=O)OCC)cc2)s1 | < 57% | <46 | <83 | –
O=C(O)c1ccc(NCCCc2ccc(Cl)cc2)cc1 [listing 1 of 2 here] | 18% and 19% | – | – | –
CCOC(=O)c1ccc(NC(=O)/C=C/c2ccc(OC)cc2)cc1 | 52% | – | – | –
O=C(O)c1ccc(NCCCc2ccc(Cl)cc2)cc1 [listing 2 of 2 here] | – | 50 | 72 | Diet (Rattus norvegicus [9]): 70%; serum sterol level, percent of control (Rattus norvegicus [2]): 94%; serum triglycerides, percent of control (Rattus norvegicus [8]): 54%; serum sterol, percent of control (Rattus norvegicus [4]): 94%

Compound | inhibition [1] | serum triglycerides, percent of control (Rattus norvegicus [3]) [%] | serum sterol, percent of control (Rattus norvegicus [5]) [%] | also measured
CCCCCCCCCCCCCCCCNc1ccc(C(=O)O)cc1 | < 53% | – | – | –
CCN(CCCc1ccc(Cl)cc1)c1ccc(C(=O)O)cc1 | 52% | 68 | – | serum sterol, percent of control (Rattus norvegicus [6]): 83%
CN(CCCc1ccc(Cl)cc1)c1ccc(C(=O)O)cc1 | 24% | 74 | – | serum sterol, percent of control (Rattus norvegicus [6]): 107%
CCCCCCCCCCCCCCCCCNc1ccc(C(=O)OCC)cc1 | – | – | 111 | –
CCOC(=O)c1ccc(NCCCc2c(Cl)cccc2Cl)cc1 | 62% | 64 | – | serum sterol, percent of control (Rattus norvegicus [6]): 92%
O=C(O)c1ccc(NCCCCCCCc2ccccc2)cc1 | 14% | <71 | 91 | Diet (Rattus norvegicus [10]): 96%; Diet (Rattus norvegicus [11]): <61%
CCOC(=O)c1ccc(NCc2ccc(Cl)cc2)cc1 | 33% | 50 | 84 | Diet (Rattus norvegicus [9]): 78%; serum sterol level, percent of control (Rattus norvegicus [2]): 86%; serum triglycerides, percent of control (Rattus norvegicus [8]): 53%; serum sterol, percent of control (Rattus norvegicus [4]): 94%
O=C([O-])c1ccc(NCCCc2ccc(Cl)cc2)cc1.[Na+] | – | 52 | 84 | Diet (Rattus norvegicus [9]): 72%; serum sterol level, percent of control (Rattus norvegicus [2]): 92%; serum triglycerides, percent of control (Rattus norvegicus [8]): 60%; serum sterol, percent of control (Rattus norvegicus [4]): 94%
CCCCCCNc1ccc(C(=O)O)cc1 | – | – | – | serum sterol, percent of control (Rattus norvegicus [6]): 94%
O=C(O)c1ccc(NCCCc2ccc(Cl)c(Cl)c2)cc1 | 19% | 63 | 73 | Diet (Rattus norvegicus [9]): 79%; serum sterol level, percent of control (Rattus norvegicus [2]): 89%; serum triglycerides, percent of control (Rattus norvegicus [8]): 70%; serum sterol, percent of control (Rattus norvegicus [4]): 96%
C=C(CCCCCCCCCC)CCCCCNc1ccc(C(=O)OCC)cc1 | 9% | <56 | <88 | –
CCCCCCCCCCCCCCCCNc1ccc(C(=O)OC)cc1 | 0% | 85 | 97 | –
O=C(O)c1ccc(C(=O)O)c(NCCCc2ccc(Cl)cc2)c1 | 0% | 51 | – | Diet (Rattus norvegicus [9]): 72%; serum sterol, percent of control (Rattus norvegicus [6]): 103%; serum sterol level, percent of control (Rattus norvegicus [2]): 100%; serum triglycerides, percent of control (Rattus norvegicus [8]): 57%; serum sterol, percent of control (Rattus norvegicus [4]): 102%
CCCCCCCCCCCCCNc1ccc(C(=O)O)cc1 | < 29% | – | – | –
CCOC(=O)c1ccc(NCCCCCCCCCC/C=C\c2cccs2)cc1 | < 47% | 72 | <82 | –
CCCCCCCCCCCCNc1ccc(C(=O)O)cc1 | < 21% and 17% | – | – | –
C=CCCCCCCCC/C=C/CCCNc1ccc(C(=O)O)cc1 | < 44% | – | – | –
CCOC(=O)c1ccc(NCCCCCCc2cccs2)cc1 | 63% | – | – | –
CCCCCCCCCCCc1nc(CNc2ccc(C(=O)OCC)cc2)c[nH]1 | < 59% | 83 | 100 | –
COc1ccc(/C=C/C(=O)Nc2ccc(C(=O)O)cc2)cc1 | 20% | – | – | –
